In brackets after ≈: the same amount, converted by molar mass. Activity calls are given as the source filed them. No cut-off for these calls is given here.
How the values were obtained:
Mycobacterium avium [1] = assay: Antimycobacterial activity against isoniazid, rifampicin, ethambutol and ofloxacin-resistant Mycobacterium avium My 330/88 after 21 days; type: functional; conditions: My 330/88, 504 h
In short: (§1)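 Micromethod MIC in Šula's semisynthetic medium at 37 °C. Compounds added in DMSO at 1000 down to 0.032 µmol/L. Isoniazid standard in sterile water at 0.5–250 µmol/L. Inocula: H37Rv 10^3, M. avium 10^5, M. kansasii 10^4. Read at 14 and 21 d, plus 7 d for M. kansasii.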

Mycobacterium avium [2] = assay: Antimycobacterial activity against isoniazid, rifampicin, ethambutol and ofloxacin-resistant Mycobacterium avium My 330/88 after 14 days; type: functional; conditions: My 330/88, 336 h; in short: as §1
[3] = test system: Mycobacterium tuberculosis; assay: Antimycobacterial activity against Mycobacterium tuberculosis H37Rv My 331/88 after 21 days; type: functional; conditions: H37Rv My 331/88, 504 h; in short: as §1
[4] = test system: Mycobacterium tuberculosis; assay: Antimycobacterial activity against Mycobacterium tuberculosis H37Rv My 331/88 after 14 days; type: functional; conditions: H37Rv My 331/88, 336 h; in short: as §1
[5] = test system: Trichophyton mentagrophytes; assay: Antifungal activity against Trichophyton mentagrophytes 445 after 120 hrs by broth microdilution method; type: functional; conditions: Trichophyton mentagrophytes, 445, 120 h
In short: (§2)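 Filamentous dermatophyte tested by broth microdilution in RPMI 1640 with glutamine, fluconazole as reference. Value expressed as IC50 relative to growth control. Read at 72 and 120 h.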

[6] = test system: Trichophyton mentagrophytes; assay: Antifungal activity against Trichophyton mentagrophytes 445 after 72 hrs by broth microdilution method; type: functional; conditions: Trichophyton mentagrophytes, 445, 72 h; in short: as §2
Lichtheimia corymbifera [7] = assay: Antifungal activity against Absidia corymbifera 272 after 48 hrs by broth microdilution method; type: functional; conditions: Lichtheimia corymbifera, 272, 48 h
In short: (§3)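 Broth microdilution in RPMI 1640 with glutamine, fluconazole as reference. For yeasts, MIC is ≥80% growth reduction (IC80) versus control. For filamentous fungi, the value is expressed as IC50. Readings at 24 and 48 h.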

Lichtheimia corymbifera [8] = assay: Antifungal activity against Absidia corymbifera 272 after 24 hrs by broth microdilution method; type: functional; conditions: Lichtheimia corymbifera, 272, 24 h; in short: as §3
Aspergillus fumigatus [9] = assay: Antifungal activity against Aspergillus fumigatus 231 after 48 hrs by broth microdilution method; type: functional; conditions: Aspergillus fumigatus, 231, 48 h; in short: as §3
Aspergillus fumigatus [10] = assay: Antifungal activity against Aspergillus fumigatus 231 after 24 hrs by broth microdilution method; type: functional; conditions: Aspergillus fumigatus, 231, 24 h; in short: as §3
Trichosporon asahii [11] = assay: Antifungal activity against Trichosporon asahii 1188 after 48 hrs by broth microdilution method; type: functional; conditions: Trichosporon asahii, 1188, 48 h; in short: as §3
Trichosporon asahii [12] = assay: Antifungal activity against Trichosporon asahii 1188 after 24 hrs by broth microdilution method; type: functional; conditions: Trichosporon asahii, 1188, 24 h; in short: as §3
Pichia kudriavzevii [13] = assay: Antifungal activity against Candida krusei E28 after 48 hrs by broth microdilution method; type: functional; conditions: E28, 48 h; in short: as §3
Pichia kudriavzevii [14] = assay: Antifungal activity against Candida krusei E28 after 24 hrs by broth microdilution method; type: functional; conditions: E28, 24 h; in short: as §3
Candida albicans [15] = assay: Antifungal activity against Candida albicans ATCC 44859 after 48 hrs by broth microdilution method; type: functional; conditions: ATCC 44859, 48 h; in short: as §3
Candida albicans [16] = assay: Antifungal activity against Candida albicans ATCC 44859 after 24 hrs by broth microdilution method; type: functional; conditions: ATCC 44859, 24 h; in short: as §3
Nakaseomyces glabratus = assay: Antifungal activity against Candida glabrata 20/I at 500 micromol/L after 24 to 48 hrs by broth microdilution method; type: functional, organism-based; in short: as §3
Candida tropicalis = assay: Antifungal activity against Candida tropicalis 156 at 500 micromol/L after 24 to 48 hrs by broth microdilution method; type: functional, organism-based; in short: as §3
Pseudomonas aeruginosa = assay: Antibacterial activity against Pseudomonas aeruginosa CCM 1961 at 500 micromol/L after 24 to 48 hrs by broth microdilution method; type: functional, organism-based
In short: (§4)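 Broth microdilution in Mueller–Hinton broth, compounds dissolved in DMSO, tested over a dilution series from 500 downward. MIC taken as ≥95% growth reduction (IC95) versus drug-free control. Benzylpenicillin comparator. Readings at 24 and 48 h.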

Klebsiella pneumoniae [17] = assay: Antibacterial activity against ESBL-positive Klebsiella pneumoniae J 14368/08 at 500 micromol/L after 24 to 48 hrs by broth microdilution method; type: functional, organism-based; in short: as §4
Klebsiella pneumoniae [18] = assay: Antibacterial activity against Klebsiella pneumoniae D 11750/08 at 500 micromol/L after 24 to 48 hrs by broth microdilution method; type: functional, organism-based; in short: as §4
Escherichia coli = assay: Antibacterial activity against Escherichia coli CCM 4517 at 500 micromol/L after 24 to 48 hrs by broth microdilution method; type: functional, organism-based; in short: as §4
Enterococcus sp. = assay: Antibacterial activity against Enterococcus sp. J 14365/08 at 500 micromol/L after 24 to 48 hrs by broth microdilution method; type: functional, organism-based; in short: as §4
[19] = test system: Staphylococcus epidermidis; assay: Antibacterial activity against Staphylococcus epidermidis H 6966/08 after 48 hrs by broth microdilution method; type: functional; conditions: H 6966/08, 48 h; in short: as §4
[20] = test system: Staphylococcus epidermidis; assay: Antibacterial activity against Staphylococcus epidermidis H 6966/08 after 24 hrs by broth microdilution method; type: functional; conditions: H 6966/08, 24 h; in short: as §4
Staphylococcus aureus [21] = assay: Antibacterial activity against methicillin-resistant Staphylococcus aureus H 5996/08 after 48 hrs by broth microdilution method; type: functional; conditions: H 5996/08, 48 h; in short: as §4
Staphylococcus aureus [22] = assay: Antibacterial activity against methicillin-resistant Staphylococcus aureus H 5996/08 after 24 hrs by broth microdilution method; type: functional; conditions: H 5996/08, 24 h; in short: as §4
Staphylococcus aureus [23] = assay: Antibacterial activity against Staphylococcus aureus CCM 4516/08 after 48 hrs by broth microdilution method; type: functional; conditions: CCM 4516/08, 48 h; in short: as §4
Staphylococcus aureus [24] = assay: Antibacterial activity against Staphylococcus aureus CCM 4516/08 after 24 hrs by broth microdilution method; type: functional; conditions: CCM 4516/08, 24 h; in short: as §4
Mycobacterium kansasii [25] = assay: Antimycobacterial activity against Mycobacterium kansasii 6509/96 after 21 days; type: functional; conditions: 6509/96, 504 h; in short: as §1
Mycobacterium kansasii [26] = assay: Antimycobacterial activity against Mycobacterium kansasii 6509/96 after 14 days; type: functional; conditions: 6509/96, 336 h; in short: as §1
Mycobacterium kansasii [27] = assay: Antimycobacterial activity against Mycobacterium kansasii 6509/96 after 7 days; type: functional; conditions: 6509/96, 168 h; in short: as §1
Mycobacterium kansasii [28] = assay: Antimycobacterial activity against Mycobacterium kansasii My 235/80 after 21 days; type: functional; conditions: My 235/80, 504 h; in short: as §1
Mycobacterium kansasii [29] = assay: Antimycobacterial activity against Mycobacterium kansasii My 235/80 after 14 days; type: functional; conditions: My 235/80, 336 h; in short: as §1
HepG2 = assay: Cytotoxicity against human HepG2 cells after 24 hrs by CellTiter assay; type: cell-based; conditions: HepG2, 24 h
In short: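 HepG2 cells (passage 27–33) in MEM with 10% FBS, L-glutamine and NEAA, seeded at 1×10^4 per well. Treated next day with compounds at 0.1–100 µM (or 0.1–25 µmol/L), triplicates, <1% DMSO, for 24 h at 37 °C, 5% CO2. MTS reagent added for 2 h, absorbance read at 490 nm. IC50 taken against untreated (100%) and 10% DMSO (0%) controls.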

Mycobacterium kansasii [30] = assay: Antimycobacterial activity against Mycobacterium kansasii My 235/80 after 7 days; type: functional; conditions: My 235/80, 168 h; in short: as §1

CCOP(=O)(OCC)Oc1ccc(Br)cc1C(=O)Nc1cccc(Br)c1
MIC (Mycobacterium avium [1]): 16 µM (≈ 8.11 µg/mL)
MIC (Mycobacterium avium [2]): 16 µM (≈ 8.11 µg/mL)
MIC [3]: 2 µM (≈ 1.01 µg/mL)
MIC [4]: 2 µM (≈ 1.01 µg/mL)
MIC50 [5]: > 500 µM
MIC50 [6]: > 500 µM
MIC50 (Lichtheimia corymbifera [7]): > 500 µM
MIC50 (Lichtheimia corymbifera [8]): > 500 µM
MIC50 (Aspergillus fumigatus [9]): > 500 µM
MIC50 (Aspergillus fumigatus [10]): > 500 µM
MIC80 (Trichosporon asahii [11]): > 500 µM
MIC80 (Trichosporon asahii [12]): > 500 µM
MIC80 (Pichia kudriavzevii [13]): > 500 µM
MIC80 (Pichia kudriavzevii [14]): > 500 µM
MIC80 (Candida albicans [15]): > 500 µM
MIC80 (Candida albicans [16]): > 500 µM
Activity (Nakaseomyces glabratus): inactive
Activity (Candida tropicalis): inactive
Activity (Pseudomonas aeruginosa): inactive
Activity (Klebsiella pneumoniae [17]): inactive
Activity (Klebsiella pneumoniae [18]): inactive
Activity (Escherichia coli): inactive
Activity (Enterococcus sp.): inactive
MIC95 [19]: 250 µM (≈ 127 µg/mL)
MIC95 [20]: 31.2 µM (≈ 15.8 µg/mL)
MIC95 (Staphylococcus aureus [21]): 250 µM (≈ 127 µg/mL)
MIC95 (Staphylococcus aureus [22]): 31.2 µM (≈ 15.8 µg/mL)
MIC95 (Staphylococcus aureus [23]): 250 µM (≈ 127 µg/mL)
MIC95 (Staphylococcus aureus [24]): 31.2 µM (≈ 15.8 µg/mL)
MIC (Mycobacterium kansasii [25]): 8 µM (≈ 4.06 µg/mL)
MIC (Mycobacterium kansasii [26]): 8 µM (≈ 4.06 µg/mL)
MIC (Mycobacterium kansasii [27]): 4 µM (≈ 2.03 µg/mL)
MIC (Mycobacterium kansasii [28]): 8 µM (≈ 4.06 µg/mL)
MIC (Mycobacterium kansasii [29]): 8 µM (≈ 4.06 µg/mL)
IC50 (HepG2): 4.41 µM
MIC (Mycobacterium kansasii [30]): 4 µM (≈ 2.03 µg/mL)

From ChEMBL document CHEMBL3102784, “Salicylanilide diethyl phosphates: synthesis, antimicrobial activity and cytotoxicity” (Bioorg Med Chem, 2014)
